Source: PMC7740640 (Xenobiotica; the fate of foreign compounds in biological …, 2020)
“And” between values parts separate entries of the source, which are not always exact repeats. Equal values may be shown once.

Experiments:
Type in all cases: in vitro ADME
[1] = biological target: CYP2C19 (Homo sapiens, UniProt P33261); assay: C152 metabolism; details: for Specific rate: CYP2C19
Outline: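 Human P450s in Supersomes that co-express human CPR and cytochrome b5. Reaction in 0.1 M Na-HEPES pH 7.4 with 60 mM KCl, stirred at 30 °C. C152 0.1–30 μM added from acetone stock; 200 μM NADPH starts it. Fluorescence rise read at 500 nm (isosbestic, mono-demethylation step). Rate is the linear slope over 3–5 min, scaled by the C151–C152 fluorescence difference. Michaelis–Menten or Hill fit, Vmax per P450, 2–6 runs; rate at 30 μM computed from fit.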

[2] = biological target: T1, CYP2B6 (Homo sapiens, UniProt P20813); assay: Projected involvement in C152 metabolism in HLM
T1 sequence (P20813 1-491): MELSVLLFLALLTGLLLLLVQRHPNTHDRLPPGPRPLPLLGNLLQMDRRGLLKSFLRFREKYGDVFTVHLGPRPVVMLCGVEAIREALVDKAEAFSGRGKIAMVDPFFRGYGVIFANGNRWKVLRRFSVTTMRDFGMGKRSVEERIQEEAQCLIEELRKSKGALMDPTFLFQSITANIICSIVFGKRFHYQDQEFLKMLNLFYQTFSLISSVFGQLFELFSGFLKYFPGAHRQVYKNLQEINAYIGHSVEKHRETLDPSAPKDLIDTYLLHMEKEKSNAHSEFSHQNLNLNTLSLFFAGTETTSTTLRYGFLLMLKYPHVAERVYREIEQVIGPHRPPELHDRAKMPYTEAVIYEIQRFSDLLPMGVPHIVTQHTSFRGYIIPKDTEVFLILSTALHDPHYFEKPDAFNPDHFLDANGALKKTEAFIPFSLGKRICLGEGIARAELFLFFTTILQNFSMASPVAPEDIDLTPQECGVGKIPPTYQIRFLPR
Outline: (§1)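 Calculated values, no new incubations. Each of seven C152-metabolizing P450s has a fractional content in the pooled HLM P450 pool (LC-MS/MS MRM). That fraction is multiplied by its Supersome Vmax (saturation) or by its rate at 30 μM C152 from Hill or Michaelis–Menten parameters. Expected participation (% TNR) is each normalized rate divided by the sum of all seven.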

[3] = biological target: T2, CYP1A2 (Homo sapiens, UniProt P05177); assay: Formation of C151 from C152; details: SS(1A2)
T2 sequence (P05177 2-516 limits assumed): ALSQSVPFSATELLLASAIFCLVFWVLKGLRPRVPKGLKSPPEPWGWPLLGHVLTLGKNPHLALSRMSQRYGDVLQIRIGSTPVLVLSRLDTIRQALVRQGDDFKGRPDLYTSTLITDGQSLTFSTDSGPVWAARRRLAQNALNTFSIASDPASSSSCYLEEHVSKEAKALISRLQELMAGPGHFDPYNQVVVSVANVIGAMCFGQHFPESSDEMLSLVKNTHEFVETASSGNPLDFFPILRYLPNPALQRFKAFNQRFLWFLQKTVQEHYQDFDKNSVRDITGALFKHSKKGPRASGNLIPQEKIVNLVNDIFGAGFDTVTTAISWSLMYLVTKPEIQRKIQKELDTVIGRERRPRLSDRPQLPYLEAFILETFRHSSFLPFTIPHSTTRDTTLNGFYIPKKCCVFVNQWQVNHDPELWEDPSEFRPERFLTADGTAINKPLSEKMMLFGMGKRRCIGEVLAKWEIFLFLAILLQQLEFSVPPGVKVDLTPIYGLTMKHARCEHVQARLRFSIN
Outline: (§2)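 Probes hold 5–20 pmol P450 in 0.1 M Na-HEPES pH 7.4 with 60 mM KCl. C152 added from 0.5 or 4 mM acetone stock; reaction started with 500 μM NADPH (final), run 5 min at 30 °C with shaking. Quenched with isopropanol containing phenacetin internal standard, then centrifuged. C151 quantified by reverse-phase LC with ESI-positive MRM MS/MS (m/z 230.16→157.2). Michaelis–Menten or Hill fit; normalized per P450 (Supersomes) or CPR (HLM).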

[4] = biological target: T2, CYP1A2; assay: Projected involvement in C152 metabolism in HLM
Outline: as §1

[5] = biological target: T3, CYP2C8 (Homo sapiens, UniProt P10632); assay: C152 metabolism
T3 sequence (P10632 1-490): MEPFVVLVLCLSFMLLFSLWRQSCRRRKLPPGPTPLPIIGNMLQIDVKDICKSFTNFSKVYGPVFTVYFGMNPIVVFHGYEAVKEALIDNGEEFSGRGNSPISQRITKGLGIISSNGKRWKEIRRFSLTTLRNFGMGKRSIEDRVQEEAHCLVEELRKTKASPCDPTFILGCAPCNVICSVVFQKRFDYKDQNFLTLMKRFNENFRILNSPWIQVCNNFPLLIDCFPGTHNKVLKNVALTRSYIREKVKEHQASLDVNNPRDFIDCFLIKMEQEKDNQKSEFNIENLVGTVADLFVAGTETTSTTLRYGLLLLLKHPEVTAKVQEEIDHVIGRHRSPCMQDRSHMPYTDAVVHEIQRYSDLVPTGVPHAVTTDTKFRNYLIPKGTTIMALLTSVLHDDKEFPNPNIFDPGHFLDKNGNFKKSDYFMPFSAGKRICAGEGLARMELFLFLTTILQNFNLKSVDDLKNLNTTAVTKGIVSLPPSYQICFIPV

[6] = test system: human liver microsomes (HLM); assay: Formation of C151 from C152
Outline: as §2

[7] = test system: human liver microsomes (HLM); assay: C152 metabolism
Outline: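 Pooled 50-donor mixed-gender human liver microsomes. Continuous single-wavelength fluorimetry at 500 nm in 0.1 M Na-HEPES pH 7.4 with 60 mM KCl, stirred at 30 °C. C152 0.1–30 μM from acetone stock; 200 μM NADPH starts it. Linear slope over 3–5 min, scaled by the C151–C152 fluorescence difference. Normalized to CPR, measured as NADPH-dependent cytochrome c reduction rate. Michaelis–Menten or Hill fit, 2–6 runs.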

[8] = at saturation of all P450 species
[9] = read-out: KM or S50 (Formation of C151, LC-MS), Michaelis-Menten fit

CYP2C19, sequence (P33261 whole entry): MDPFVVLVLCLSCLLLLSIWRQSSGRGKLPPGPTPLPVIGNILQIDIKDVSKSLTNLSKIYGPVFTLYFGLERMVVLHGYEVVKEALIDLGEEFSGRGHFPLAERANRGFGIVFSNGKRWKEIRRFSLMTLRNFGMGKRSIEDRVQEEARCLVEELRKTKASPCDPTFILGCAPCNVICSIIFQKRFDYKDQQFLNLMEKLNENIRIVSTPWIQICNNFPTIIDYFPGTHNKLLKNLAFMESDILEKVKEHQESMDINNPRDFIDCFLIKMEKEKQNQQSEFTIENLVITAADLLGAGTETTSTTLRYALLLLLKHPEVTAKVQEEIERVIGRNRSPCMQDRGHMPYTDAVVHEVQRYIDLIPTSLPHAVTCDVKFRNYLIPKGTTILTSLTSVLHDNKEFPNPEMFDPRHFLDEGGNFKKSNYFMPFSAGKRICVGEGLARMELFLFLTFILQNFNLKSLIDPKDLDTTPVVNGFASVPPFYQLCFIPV

SMILES: CN(C)c1ccc2c(C(F)(F)F)cc(=O)oc2c1 [C152, 7-Dimethylamino-4-trifluromethylcoumarin]
- Specific rate ([1]; at 30 μM C152, calculated from fit parameters): 6.5 min⁻¹
- Specific rate ([1]; at saturation (Vmax in Supersomes)): 7.8 min⁻¹
- Vmax (C152 metabolism, fluorimetric assay) ([1]; SS(2C19), mol C152 per mol P450 per min): 7.8 ± 3.4 min⁻¹
- Fraction of C151 formed, Fluorimetry ([1]; SS(2C19), scanning fluorimetry with PCA): 3.2±2.4%
- Km ([1]; read-out: KM or S50 (C152 metabolism, fluorimetric assay), SS(2C19), Michaelis-Menten fit, 30 °C, pH 7.4): 5.7 ± 1.1 µM
- Normalized rate ([2]; at 30 μM C152): 0.863 min⁻¹
- Expected participation ([2]; at 30 μM C152, % TNR): 7.10%
- Normalized rate [2, 8]: 0.914 min⁻¹
- Fraction of C151 formed, LC-MS ([3]; C151 formed over total C152 metabolized): 20% and 20±2%
- Vmax (Formation of C151, LC-MS) ([3]; mol C151 formed per mol P450 per min): 0.98 ± 0.12 min⁻¹
- Km [3, 9]: 1.7 ± 0.6 µM
- Normalized rate ([4]; at 30 μM C152): 0.375 min⁻¹
- Expected participation ([4]; at 30 μM C152, % TNR): 3.08%
- Normalized rate [4, 8]: 0.412 min⁻¹
- Expected participation ([4]; at saturation of all P450 species, % TNR): 3.10%
- Specific rate ([5]; CYP2C8, at 30 μM C152, calculated from fit parameters): 1.9 min⁻¹
- N, Hill coefficient (C152 metabolism, fluorimetric assay) ([5]; SS(2C8)): 2.6±0.3
- Vmax (C152 metabolism, fluorimetric assay) ([5]; SS(2C8), mol C152 per mol P450 per min): 2.6 ± 0.8 min⁻¹
- Km ([5]; read-out: KM or S50 (C152 metabolism, fluorimetric assay), SS(2C8), Hill fit (S50), 30 °C, pH 7.4): 12 ± 6 µM
- Vmax (Formation of C151, LC-MS) ([6]; mol C151 formed, normalized per CPR): 1.3 ± 0.2 min⁻¹
- Km [6, 9]: 3 ± 0.5 µM
- N, Hill coefficient (C152 metabolism, fluorimetric assay) [7]: 1.8±0.3
- Vmax (C152 metabolism, fluorimetric assay) ([7]; normalized per concentration of CPR): 58 ± 24 min⁻¹
- Km ([7]; read-out: KM or S50 (C152 metabolism, fluorimetric assay), Hill fit (S50), 30 °C, pH 7.4): 4.5 ± 1.5 µM
- Fraction of C151 formed, Fluorimetry ([7]; scanning fluorimetry with PCA): 5.7±2.0%
